Tests used:
[1] = system: Plasmodium falciparum; experiment: Antiplasmodial activity against chloroquine-resistant Plasmodium falciparum W2 infected human erythrocytes as [3H]hypoxanthine uptake after 24 hrs; format: functional, organism-based
Summary of the method: (§1)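 P. falciparum (D6, W2) cultured in type A+ human erythrocytes, RPMI-1640 with NaHCO3, HEPES and 10% heat-inactivated human plasma, 37 °C under 5% O2/5% CO2/90% N2. Infected red cells at 0.5-1.0% parasitemia, 1.0% hematocrit exposed to compound, duplicate seven-point series, 24 h; then 0.5 μCi [3H]hypoxanthine per well for 18 h more. Filter harvest, scintillation counting; IC50 by nonlinear regression versus zero-drug controls.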

[2] = Selectivity index, ratio of ED50 for human KB cells to IC50 for chloroquine-resistant Plasmodium falciparum W2; format: functional
[3] = system: Plasmodium falciparum; experiment: Antiplasmodial activity against chloroquine-sensitive Plasmodium falciparum D6 infected human erythrocytes as [3H]hypoxanthine uptake after 24 hrs; format: functional, organism-based; summary of the method: as §1
[4] = system: KB; experiment: Cytotoxicity against human KB cells after 72 hrs by SRB assay; format: functional; details: read-out: ED50 (the source's name)
Summary of the method: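 KB-3 cells grown in DMEM with 10% FBS at 37 °C and 5% CO₂ to 60–70% confluence, then used 1 day after a medium change. Samples were dissolved in DMSO and serially diluted in 10% aqueous DMSO. 5×10⁴ cells were exposed for 72 h at 37 °C, then TCA-fixed, stained with 0.4% SRB and read at 515 nm. Zero-day control was subtracted and values expressed relative to solvent control; ED50 by nonlinear regression.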

[5] = Selectivity index, ratio of ED50 for human KB cells to IC50 for […] Plasmodium falciparum D6; format: functional

Compound	IC50 [1] [nM]	Selectivity Index [2]	IC50 [3] [nM]	EC50 [4] [µM]	Selectivity Index [5]
COc1cc2c3cc1Oc1cc(ccc1O)C[C@@H]1c4c(cc(OC)c(O)c4Oc4ccc(cc4)C[C@@H]3N(C)CC2)CC[N+]1(C)C.[Cl-]	> 16400	2	15300	> 32.8	>2.1
COc1cc2c3c4c1Oc1cc5c(cc1O4)[C@H](Cc1ccc(O)c(c1)Oc1ccc(cc1)C[C@@H]3NCC2)N(C)CC5	281	14	48	3.8	79
COc1ccc2cc1Oc1cc3c(cc1OC)CCN=C3Cc1ccc(cc1)COc1c(OC)cc3c(c1O)[C@H](C2)N(C)CC3	169	>200	346	> 33.8	>98
CN1CCc2cc3c4cc2[C@@H]1Cc1ccc(O)c(c1)Oc1ccc(cc1)C[C@H]1c2c(cc(O)c(c2O4)O3)CCN1C	259	19	90	4.9	55
COc1cc2c3c(c1O)Oc1cc4c(cc1O)CCN(C)[C@H]4Cc1ccc(O)c(c1)Oc1ccc(cc1)C[C@@H]2NCC3	1590	11	883	17.8	20
COc1ccc2cc1Oc1cc3c(cc1OC)CCN[C@@H]3Cc1ccc(cc1)Oc1c3c(cc4c1[C@@H](C2)N(C)CC4)OCO3	676	21.2	530	14.4	27.1
COc1ccc2cc1Oc1ccc(cc1)C[C@H]1c3cc(c(OC)cc3CCN1C)Oc1c(O)c(OC)cc3c1[C@@H](C2)NCC3	210	50	115	10.4	92
COc1ccc2cc1Oc1ccc(cc1)C[C@H]1c3cc(c(OC)cc3CCN1C)Oc1c(OC)c(OC)cc3c1[C@@H](C2)N(C)CC3	88	120	260	10.6	40
COc1ccc2cc1Oc1cc3c(cc1OC)CCN(C(C)=O)[C@H]3Cc1ccc(cc1)Oc1c3c(cc4c1[C@H](C2)N(C)CC4)OCO3	1200	7	2320	8.36	3.6
COc1ccc2cc1Oc1ccc(cc1)C[C@H]1c3c(cc(OC)c4c3Oc3cc5c(cc3O4)CCN=C5C2)CCN1C	464	11	554	5	11
COc1ccc2cc1Oc1cc3c(cc1OC)CCN(C)[C@@H]3Cc1ccc(cc1)Oc1c(O)c(OC)cc3c1[C@@H](C2)N(C)CC3	387	20	128	7.7	60
COc1ccc2cc1Oc1cc3c(nccc3cc1OC)Cc1ccc(cc1)COc1c(OC)cc3c(c1O)[C@H](C2)N(C)CC3	66	220	115	14.7	130
COc1cc2c3cc1Oc1c(O)c(OC)cc4c1[C@H](Cc1ccc(O)c(c1)Oc1ccc(cc1)C[C@H]3N(C)CC2)N(C)CC4	609	29	134	17.5	130
COc1cc2c3cc1Oc1c(O)c(OC)cc4c1[C@H](Cc1ccc(O)c(c1)Oc1ccc(cc1)C[C@@H]3N(C)CC2)N(C)CC4	623	6	232	3.7	16
COc1ccc2cc1Oc1ccc(cc1)C[C@H]1c3cc(c(OC)cc3CCN1C)Oc1c(O)c(OC)cc3c1[C@@H](C2)N(C)CC3	378	28	199	10.7	54
COc1cc2ccnc3c2cc1Oc1cc(ccc1O)C[C@H]1c2c(cc(OC)c(c2O)OCc2ccc(cc2)C3)CCN1C	59	>580	110	> 33.9	>310
COc1ccc2cc1Oc1cc3c(cc1OC)CCN[C@H]3Cc1ccc(cc1)Oc1c3c(cc4c1[C@@H](C2)N(C)CC4)OCO3	662	13.3	1270	8.8	7.5

Compound	IC50 [1] [nM]	Selectivity Index [2]	IC50 [3] [nM]	EC50 [4] [µM]	Selectivity Index [5]
COc1cc2c3cc1Oc1cc(ccc1O)C[C@H]1c4c(cc(OC)c(c4O)OCc4ccc(cc4)CC3NCC2)CCN1C (stereo not given in full)	199	43.2	348	8.58	24.6
COc1ccc2cc1Oc1cc3c(cc1OC)CCN=C3Cc1ccc(cc1)Oc1c3c(cc4c1[C@@H](C2)N(C)CC4)OCO3	2100	>16.1	4980	> 33.9	>6.8
COc1ccc2cc1Oc1ccc(cc1)C[C@H]1c3c(cc(OC)c(OC)c3Oc3c4c(cc(OC)c3OC)[C@H](C2)N(C)CC4)CCN1C	110	76.4	224	8.4	37.7
COc1ccc2cc1Oc1ccc(cc1)C[C@@H]1NCCc3cc(OC)c(cc31)Oc1c(O)c(OC)cc3c1[C@@H](C2)N(C)CC3	218	12	118	2.7	23
COc1cc2c3cc1Oc1c(O)c(OC)cc4c1[C@H](Cc1ccc(cc1)Oc1cc(ccc1O)C[C@H]3N(C)CC2)N(C)CC4	1400	11	446	14.8	33
COc1ccc2cc1Oc1ccc(cc1)C[C@@H]1c3cc(c(OC)cc3CCN1C)Oc1c(O)c(OC)cc3c1[C@@H](C2)N(C)CC3	263	61	86	16.1	186
COc1cc2c3cc1Oc1c(OC)c(OC)cc4c1[C@@H](Cc1ccc(O)c(c1)Oc1ccc(cc1)C[C@@H]3N(C)CC2)NCC4	193	36	47	7.1	149
COc1cc2c3cc1Oc1cc(ccc1O)C[C@@H]1c4c(cc5c(c4Oc4ccc(cc4)C[C@@H]3N(C(C)=O)CC2)OCO5)CCN1C	4030	2.2	6890	8.87	1.3
COc1ccc2cc1Oc1ccc(cc1)C[C@H]1c3cc(c(OC)cc3CC[N+]1(C)[O-])Oc1c(OC)c(OC)cc3c1[C@H](C2)N(C)CC3 (stereo not given in full)	948	>34	1980	> 31.3	>16
C[C@@H]1CC[C@H]2[C@@H](C)C(=O)O[C@@H]3O[C@@]4(C)CC[C@@H]1[C@]32OO4 [ARTEMISININ]	14.6	>4860	15.1	> 70.9	>4680
COc1cc2c3cc1Oc1c(OC)c(OC)cc4c1[C@@H](Cc1ccc(O)c(c1)Oc1ccc(cc1)C[C@@H]3N(C)CC2)N(C)CC4 [BERBAMINE]	313	29	128	9.21	72
COc1ccc2cc1Oc1ccc(cc1)C[C@H]1c3c(cc4c(c3Oc3cc5c(cc3OC)CCN(C)[C@@H]5C2)OCO4)CCN1C [CEPHARANTHINE]	478	20	231	9.7	42
COc1ccc2cc1Oc1ccc(cc1)C[C@H]1c3cc(c(OC)cc3CCN1C)Oc1c(OC)c(OC)cc3c1[C@H](C2)N(C)CC3 [FANCHININ]	257	22	288	5.8	20
COc1ccc2cc1Oc1ccc(cc1)C[C@H]1c3cc(c(OC)cc3CCN1C)Oc1c(O)c(OC)cc3c1[C@H](C2)N(C)CC3 [FANGCHINOLINE]	306	30	179	9.21	51
COc1ccc2cc1Oc1ccc(cc1)C[C@H]1c3c(cc(OC)c(O)c3Oc3cc4c(cc3OC)CCN(C)[C@@H]4C2)CCN1C [HOMOAROMOLINE]	474	22	173	10.4	60
COc1ccc2cc1Oc1ccc(cc1)C[C@H]1c3c(cc(OC)c4c3Oc3cc5c(cc3O4)CCN(C)[C@H]5C2)CCN1C [ISOTRILOBINE]	788	30	388	24	62
COc1cc2c(cc1O)[C@H](Cc1ccc(OC)c(Oc3ccc(C[C@H]4c5cc(OC)c(OC)cc5CCN4C)cc3)c1)N(C)CC2 [NEOTHALIBRINE]	135	75	47	10.1	215
